Inconclusive results are not listed. Active and inactive are the calls of the source.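 How the source made its calls: active means inhibition of at least 30% at any tested concentration; inactive means the rest, inconclusive results apart.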

The target in this experiment is M18 aspartyl aminopeptidase (Plasmodium falciparum 3D7). The experiment is described as follows: PfM18AAP enzyme inhibitors, dose response, counter-screen for PfM17LAP inhibitor project, biochemical, QFRET fluorogenic substrate, set 2 (AID 602218). Conditions: recombinant PfM18AAP, H-Glu-NHMec fluorogenic cleavage. Summed up:
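Technique – released NHMec fluorescence, excitation 370 nm, emission 460 nm · System – purified recombinant Plasmodium falciparum M18 aspartyl aminopeptidase (rPFM18AAP) · Evaluation – percent inhibition versus controls, IC50 by four-parameter logistic fit · Replication – triplicate · Times – 90 min reaction, room temperature · Medium – Tris-HCl buffer pH 7.5 with 2 mM CoCl2, 2% DMSO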
A general note: Counterscreens check selectivity or assay interference.

`COc1ccc(CCCC(=O)NO)cc1`: the half-inhibitory concentration (IC50) (usually the concentration that gives 50% inhibition) was 14.6 µM. With `CCCCOc1ccc(CC(=O)O)cc1`, the inhibition entry (at 100 µM (top of the series)) is “inactive”. Take `CCCCc1ccc(CC(=O)NO)cc1`: the IC50 was 13.7 µM.

Take `CCCCOc1ccc(CC(=O)N(C)O)cc1`: the half-maximal inhibitory concentration (IC50) is 40.2 µM.

As to `CCOc1ccc(CC(=O)NO)cc1`, the IC50 was 34.1 µM. Take `O=C(Cc1ccc(Oc2ccccc2)cc1)NO`: the 50% inhibitory concentration (IC50) was 7.13 µM. Turning to `CCCCOc1ccc(CNc2c(N(O)Cc3ccccc3)c(=O)c2=O)cc1`, where the note is “at 25 µM (top of the series)”, the inhibition entry is “inactive”. For `CC(C)COc1ccc(CC(=O)NO)cc1`, the half-maximal inhibitory concentration (IC50) was 11.4 µM. Same read-out and setting: under `CN(O)C(=O)Cc1ccc(OCc2ccccc2)cc1` stands 29.2 µM; under `CCCCCCCCCC(=O)NO`, 18 µM. In the case of `CCCOc1ccc(CC(=O)OC)cc1`, the inhibition entry (at 100 µM (top of the series)) was “inactive”. As to `O=C(Cc1ccc2c(c1)CCCC2)NO`, the IC50 was 8.93 µM.

Turning to `CCCCOc1ccc(CNc2c(N(C)O)c(=O)c2=O)cc1`, the IC50 is 65.4 µM. Same read-out and setting: in the case of `CC(C)(C(=O)NO)c1ccccc1` it was 54.6 µM. `Cc1ccc(CC(=O)NO)cc1`: the IC50 was 33.6 µM. The same measure, in the same setting: in the case of `O=C(Cc1ccc(OCc2ccccc2)cc1)NO` it was 9.64 µM.

As to `CCCCOc1ccc(CCC(=O)NO)cc1`, the half-inhibitory concentration (IC50) is 18.5 µM. On the same count and under the same terms, under `O=C(NO)c1cccc2ccccc12` stands 10.1 µM; under `COc1ccc(CC(=O)NO)cc1`, 16.4 µM. Turning to `COC(=O)Cc1ccc(OCCN(C)C)cc1`, the inhibition entry (at 100 µM (top of the series)) is “inactive”. In the case of `CCCCOc1ccc(CC(=O)NO)cc1`, the IC50 is 10 µM. Still for that read-out and setting: in the case of `CCCCOc1ccc(C(=O)NO)cc1` it was 12.7 µM.

Source of the values: PubChem BioAssay AID602218 (Southern Research Specialized Biocontainment Screening …, 2012).
